Measured values reported in ChEMBL document CHEMBL3804761, “Synthesis of a stable and orally bioavailable englerin analogue” (Bioorg Med Chem Lett, 2016).

Assays:
Type in all cases: functional
[1] = Growth inhibition of human HOP62 cells incubated for 48 hrs by sulforhodamine B assay; conditions: HOP-62, 48 h; for TGI: read-out: pTGI (converted)
Summary of the method: (§1)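 NCI 60-cell-line panel, standard protocol. Cells exposed to compound for two days, growth read by sulforhodamine B staining. Tested at five 10-fold dilutions, top concentration 100 µM, to give dose-response curves.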

[2] = Growth inhibition of human UO31 cells assessed as cell growth at 10 uM incubated for 48 hrs by sulforhodamine B assay relative to control; conditions: UO-31, 48 h, read-out: Activity
Summary of the method: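 NCI 60-cell line standard protocol, one-dose screen: single final concentration 10 µM, 2-day drug exposure, sulforhodamine B (SRB) endpoint; read-out is growth percent relative to untreated control.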

[3] = tested on: NCI-H23; test: Growth inhibition of human NCI-H23 cells assessed as cell growth at 10 uM incubated for 48 hrs by sulforhodamine B assay relative to control; conditions: NCI-H23, 48 h, read-out: Activity
Summary of the method: (§2)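 Run in the standard NCI 60-cell-line screen. Cells were exposed to drug for two days, and the read-out was sulforhodamine B staining. Compound was tested at a single final concentration of 10 µM in every line, and results are reported as growth percent.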

[4] = Growth inhibition of human BT549 cells assessed as cell growth at 10 uM incubated for 48 hrs by sulforhodamine B assay relative to control; conditions: BT-549, 48 h, read-out: Activity; summary of the method: as §2
[5] = tested on: U-251; test: Growth inhibition of human U251 cells incubated for 48 hrs by sulforhodamine B assay; conditions: U-251, 48 h; for TGI: read-out: pTGI (converted)
Summary of the method: (§3)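 Tested in the standard NCI 60-cell-line protocol with two-day drug exposure and a sulforhodamine B endpoint. Compounds were first screened at a single final concentration of 10 µM, reported as growth percent. They were then run as five 10-fold dilutions starting from a high concentration of 100 µM to give dose-response curves.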

[6] = tested on: A498; test: Growth inhibition of human A498 cells incubated for 48 hrs by sulforhodamine B assay; conditions: A498, 48 h; for TGI: read-out: pTGI (converted)
[7] = Growth inhibition of human PC3 cells incubated for 48 hrs by sulforhodamine B assay; conditions: PC-3, 48 h; for CC50: read-out: pLC50 (the source's name) (converted); for TGI: read-out: pTGI (converted); summary of the method: as §1
[8] = tested on: NCI-H226; test: Growth inhibition of human NCI-H226 cells assessed as cell growth at 10 uM incubated for 48 hrs by sulforhodamine B assay relative to control; conditions: NCI-H226, 48 h, read-out: Activity; summary of the method: as §2
[9] = tested on: NCI-H460; test: Growth inhibition of human NCI-H460 cells incubated for 48 hrs by sulforhodamine B assay; conditions: NCI-H460, 48 h; for CC50: read-out: pLC50 (the source's name) (converted); for TGI: read-out: pTGI (converted); summary of the method: as §1
[10] = tested on: MCF7; test: Growth inhibition of human MCF7 cells incubated for 48 hrs by sulforhodamine B assay; conditions: MCF7, 48 h; for CC50: read-out: pLC50 (the source's name) (converted); for TGI: read-out: pTGI (converted); summary of the method: as §1
[11] = tested on: MDA-MB-231; test: Growth inhibition of human MDA-MB-231 cells assessed as cell growth at 10 uM incubated for 48 hrs by sulforhodamine B assay relative to control; conditions: MDA-MB-231, 48 h, read-out: Activity; summary of the method: as §2
[12] = Growth inhibition of human UACC257 cells incubated for 48 hrs by sulforhodamine B assay; conditions: UACC-257, 48 h; for CC50: read-out: pLC50 (the source's name) (converted); for TGI: read-out: pTGI (converted); summary of the method: as §3
[13] = tested on: KM12; test: Growth inhibition of human KM12 cells assessed as cell growth at 10 uM incubated for 48 hrs by sulforhodamine B assay relative to control; conditions: KM12, 48 h, read-out: Activity; summary of the method: as §2
[14] = Growth inhibition of human SF539 cells assessed as cell growth at 10 uM incubated for 48 hrs by sulforhodamine B assay relative to control; conditions: SF-539, 48 h, read-out: Activity
Summary of the method: (§4)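 Single-dose screen in the NCI 60-cell-line panel at one final concentration of 10 µM. Two-day drug exposure with a sulforhodamine B endpoint. Values are growth percent for each cell line.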

[15] = Growth inhibition of human SF268 cells incubated for 48 hrs by sulforhodamine B assay; conditions: SF-268, 48 h; for TGI: read-out: pTGI (converted); summary of the method: as §1
[16] = tested on: KM12; test: Growth inhibition of human KM12 cells incubated for 48 hrs by sulforhodamine B assay; conditions: KM12, 48 h; for TGI: read-out: pTGI (converted); summary of the method: as §1
[17] = tested on: K562; test: Growth inhibition of human K562 cells assessed as cell growth at 10 uM incubated for 48 hrs by sulforhodamine B assay relative to control; conditions: K562, 48 h, read-out: Activity; summary of the method: as §2
[18] = Growth inhibition of human SF539 cells incubated for 48 hrs by sulforhodamine B assay; conditions: SF-539, 48 h; for TGI: read-out: pTGI (converted); summary of the method: as §1
[19] = tested on: NCI-H522; test: Growth inhibition of human NCI-H522 cells incubated for 48 hrs by sulforhodamine B assay; conditions: NCI-H522, 48 h; for TGI: read-out: pTGI (converted); summary of the method: as §1
[20] = tested on: SR; test: Growth inhibition of human SR cells incubated for 48 hrs by sulforhodamine B assay; conditions: for TGI: read-out: pTGI (converted); summary of the method: as §3
[21] = Growth inhibition of human HL-60(TB) cells incubated for 48 hrs by sulforhodamine B assay; conditions: HL-60, 48 h; for CC50: read-out: pLC50 (the source's name) (converted); for TGI: read-out: pTGI (converted); summary of the method: as §1
[22] = tested on: NCI/ADR-RES; test: Growth inhibition of human NCI/ADR-RES cells assessed as cell growth at 10 uM incubated for 48 hrs by sulforhodamine B assay relative to control; conditions: read-out: Activity; summary of the method: as §2
[23] = Growth inhibition of human RPMI8226 cells incubated for 48 hrs by sulforhodamine B assay; conditions: RPMI-8226, 48 h; for CC50: read-out: pLC50 (the source's name) (converted); for TGI: read-out: pTGI (converted); summary of the method: as §1
[24] = tested on: K562; test: Growth inhibition of human K562 cells incubated for 48 hrs by sulforhodamine B assay; conditions: K562, 48 h; summary of the method: as §1
[25] = Growth inhibition of human HOP92 cells assessed as cell growth at 10 uM incubated for 48 hrs by sulforhodamine B assay relative to control; conditions: HOP-92, 48 h, read-out: Activity; summary of the method: as §4
[26] = Growth inhibition of human HOP92 cells incubated for 48 hrs by sulforhodamine B assay; conditions: HOP-92, 48 h; for TGI: read-out: pTGI (converted); summary of the method: as §1
[27] = tested on: M14; test: Growth inhibition of human M14 cells incubated for 48 hrs by sulforhodamine B assay; conditions: M14, 48 h; for TGI: read-out: pTGI (converted); summary of the method: as §1
[28] = Growth inhibition of human SNB19 cells assessed as cell growth at 10 uM incubated for 48 hrs by sulforhodamine B assay relative to control; conditions: SNB-19, 48 h, read-out: Activity; summary of the method: as §2

In the case of `C/C(=C\C(=O)O[C@H]1[C@@H]2[C@H](C)CC[C@H]2[C@]2(C)O[C@@]1(C(C)C)C[C@H]2NC(=O)CO)c1ccccc1`, the GI50 [1] is reported as 43.7 µM, the LC50 [1] is reported as over 100 µM and the TGI [1] is reported as over 100 µM. The growth at 10 µM [2] was 17.5%, the growth at 10 µM [3] was 97.7% and the growth at 10 µM [4] was 117%. The GI50 [5] was 43.7 µM, the LC50 (concentration giving 50% net cell kill) [5] was over 100 µM and the TGI [5] was over 100 µM. For the same compound, the LC50 [6] was 23.4 µM, the GI50 ([6]; read-out: GI50) was 1.15 µM and the GI50 ([6]; read-out: pGI50 (converted)) was 1.15 µM. The TGI [6] was 4.27 µM, the GI50 [7] was 18.6 µM and the CC50 [7] was over 100 µM. For the same compound, the TGI [7] was over 100 µM, the growth at 10 µM [8] was 90.7% and the GI50 [9] was 38 µM. The CC50 [9] was over 100 µM, the TGI [9] was over 100 µM and the GI50 [10] was 27.5 µM. It also gave a CC50 [10] of over 100 µM, a TGI [10] of over 100 µM and a growth at 10 µM [11] of 99.6%. For the same compound, the GI50 [12] was 34.7 µM, the CC50 [12] was over 100 µM and the TGI [12] was over 100 µM. The growth at 10 µM [13] was 112%, the growth at 10 µM [14] was 91.2% and the GI50 [15] was 26.9 µM. The LC50 (lethal concentration, 50% net cell kill) [15] was over 100 µM, the TGI [15] was over 100 µM and the GI50 [16] was 33.9 µM. For the same compound, the LC50 [16] was over 100 µM, the TGI [16] was over 100 µM and the growth at 10 µM [17] was 92.3%. It also gave a GI50 [18] of 49 µM, an LC50 [18] of over 100 µM and a TGI [18] of over 100 µM. For the same compound, the GI50 [19] was 27.5 µM, the LC50 [19] was over 100 µM and the TGI [19] was 81.3 µM. The GI50 [20] was 26.3 µM, the LC50 [20] was over 100 µM and the TGI [20] was 74.1 µM. It also gave a GI50 [21] of 17.8 µM, a CC50 [21] of over 100 µM and a TGI [21] of 61.7 µM. For the same compound, the growth at 10 µM [22] was 72.2%, the GI50 [23] was 19.5 µM and the CC50 [23] was over 100 µM. It also gave a TGI [23] of 56.2 µM, a GI50 [24] of 31.6 µM and a CC50 ([24]; read-out: pLC50 (the source's name) (converted)) of over 100 µM. The TGI ([24]; read-out: pTGI (converted)) was over 100 µM, the growth at 10 µM [25] was 87.1% and the GI50 [26] was 21.9 µM. For the same compound, the LC50 [26] was over 100 µM, the TGI [26] was 81.3 µM and the GI50 [27] was 44.7 µM. For the same compound, the LC50 [27] was over 100 µM, the TGI [27] was over 100 µM and the growth at 10 µM [28] was 108%.

With `CC(C)[C@@]12C[C@@H](NC(=O)CO)[C@@](C)(O1)[C@@H]1CC[C@@H](C)[C@H]1[C@@H]2OC(=O)/C=C/c1ccccc1` the GI50 [1] was 35.5 µM, the LC50 [1] was over 50.1 µM and the TGI [1] was over 50.1 µM. The growth at 10 µM [2] was 57.2%, the growth at 10 µM [3] was 81.9% and the growth at 10 µM [4] was 84.9%. For the same compound, the GI50 [5] was 15.5 µM, the LC50 (concentration giving 50% net cell kill) [5] was over 50.1 µM and the TGI [5] was over 50.1 µM. The LC50 [6] was 29.5 µM, the GI50 ([6]; read-out: GI50) was 0.162 µM and the GI50 ([6]; read-out: pGI50 (converted)) was 0.162 µM. It also gave a TGI [6] of 2.45 µM, a GI50 [7] of 11.7 µM and a CC50 [7] of over 50.1 µM. The TGI [7] was over 50.1 µM, the growth at 10 µM [8] was 90.8% and the GI50 [9] was 17 µM. The CC50 [9] was over 50.1 µM, the TGI [9] was over 50.1 µM and the GI50 [10] was 14.5 µM. It also gave a CC50 [10] of over 50.1 µM, a TGI [10] of over 50.1 µM and a growth at 10 µM [11] of 97.2%. For the same compound, the GI50 [12] was 10.5 µM, the CC50 [12] was over 50.1 µM and the TGI [12] was 45.7 µM. The growth at 10 µM [13] was 111%, the growth at 10 µM [14] was 97.2% and the GI50 [15] was 14.8 µM. It also gave an LC50 (lethal concentration, 50% net cell kill) [15] of over 50.1 µM, a TGI [15] of over 50.1 µM and a GI50 [16] of 20 µM. For the same compound, the LC50 [16] was over 50.1 µM, the TGI [16] was over 50.1 µM and the growth at 10 µM [17] was 86.6%. The GI50 [18] was 42.7 µM, the LC50 [18] was over 50.1 µM and the TGI [18] was over 50.1 µM. It also gave a GI50 [19] of 19.1 µM, an LC50 [19] of over 50.1 µM and a TGI [19] of over 50.1 µM. It also gave a GI50 [20] of 13.5 µM, an LC50 [20] of over 50.1 µM and a TGI [20] of 37.2 µM. It also gave a GI50 [21] of 14.5 µM, a CC50 [21] of over 50.1 µM and a TGI [21] of 37.2 µM. For the same compound, the growth at 10 µM [22] was 42.9%, the GI50 [23] was 11.5 µM and the CC50 [23] was over 50.1 µM. For the same compound, the TGI [23] was 42.7 µM, the growth at 10 µM [25] was 88.6% and the GI50 [26] was 5.25 µM. The LC50 [26] was over 50.1 µM, the TGI [26] was 24 µM and the GI50 [27] was 16.6 µM. For the same compound, the LC50 [27] was over 50.1 µM, the TGI [27] was over 50.1 µM and the growth at 10 µM [28] was 103%.
